# From PubChem
# STAT1 act = increases IFN-gamma driven STAT1 reporter signal; NIH 3T3 STAT1-luciferase reporter, luminescence; 100% = IFN-gamma alone, no compound; activation (% of control), % at 5.5 µM; 200,000 compounds, 2.6% hits; AID 932;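 active = activation above the screen-wide mean activation plus 3 SD, cut at about 130% in these data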;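 note: raw ratio to IFN-gamma control signal so 100% means no change and 0% no light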
# APP 5'UTR act = activates APP 5'UTR luciferase reporter; SH-SY5Y APP 5'UTR luciferase reporter, luminescence; zero percent = DMSO vehicle wells; 190,000 compounds, 1% hits; activation, % at 2 µM;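 active = activation above a set limit, based on mean plus 3 SD of controls, cut at about 140% in these data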
# NF-kB expr up = compounds increasing NF-kB expression in human neuronal cells. NF-kB reporter expression; active compounds read high. fold change at 12.5 µM. 190,000 compounds, 1.6% hits. AID 1239; in the data active = fold change above about 3.3
# Pf gametocyte = inhibitors of late stage P. falciparum gametocyte viability; inhibition, % at 10.9 µM; P. falciparum stage V gametocytes, ATP luminescence, 24 h; 150,000 compounds, 0.065% hits;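 active = inhibition above the mean plus 3 SD of compounds within the control limits, set per campaign, cut at about 38% in these data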;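 note: 0% = DMSO wells and 100% = medium only without gametocytes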
# FLuc inhib CS = counter-screen for luciferase assay inhibitors: firefly luciferase inhibition; P08659; ATPLite firefly luciferase biochemical luminescence, 10 min; inhibition, % at 10 µM; 200,000 compounds, 1.5% hits;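 active = inhibition above about 50% when tested at 10 µM, limit read from the data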
# Target sequence (P08659 whole entry, looked up): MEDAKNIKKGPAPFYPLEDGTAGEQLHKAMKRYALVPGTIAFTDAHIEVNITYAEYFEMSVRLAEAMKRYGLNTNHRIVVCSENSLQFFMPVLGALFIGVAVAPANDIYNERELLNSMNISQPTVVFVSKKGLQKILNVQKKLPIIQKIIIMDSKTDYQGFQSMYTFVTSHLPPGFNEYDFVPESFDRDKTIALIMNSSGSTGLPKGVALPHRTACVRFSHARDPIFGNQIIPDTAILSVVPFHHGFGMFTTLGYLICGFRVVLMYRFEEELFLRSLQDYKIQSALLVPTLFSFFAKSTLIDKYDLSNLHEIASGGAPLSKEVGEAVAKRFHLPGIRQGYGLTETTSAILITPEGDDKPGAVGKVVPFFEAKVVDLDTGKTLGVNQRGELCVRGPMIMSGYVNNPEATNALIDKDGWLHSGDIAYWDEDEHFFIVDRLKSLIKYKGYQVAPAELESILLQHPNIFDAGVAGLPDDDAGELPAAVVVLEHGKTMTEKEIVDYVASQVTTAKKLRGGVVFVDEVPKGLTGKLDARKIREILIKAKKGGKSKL
# FLuc act counter = firefly luciferase counter-screen for stimulation assays | ATPlite luciferase biochemical, luminescence, 10 min; 0 = ATP-free wells, 1 = DMSO control | activation factor at 10 µM | 200,000 tested, under 10 active | AID 1027;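 active = luciferase activation factor, scaled between plate controls, of at least 2 with compound at 10 µM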
#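 Material: luciferase plus luciferin reagent, cell-free. Medium: PBS buffer for ATP. Also added: ATP substrate, dispensed from a 10.24 µM working solution in PBS. Doses: test compounds dosed from 2 mM stocks in 100% DMSO. Incubation: 10 min post-reagent at room temperature. Technique: light output (luminescence). Read-out basis: luminescence gain marking luciferase activators.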
# Numbers without * were called inactive; · = no result given. In the library only some 3.5% were active in any assay of this set; here they are far more common.
SMILES,STAT1 act,APP 5'UTR act,NF-kB expr up,Pf gametocyte,FLuc inhib CS,FLuc act counter
CCOC(=O)c1sc(=NC(=O)CCSc2ccccc2)n(C)c1C,136.1*,28.8,0.99,-29.1,1.8,1
c1ccc(CCNc2nc(-c3cccnc3)cs2)cc1,133.2*,25.8,1.8,·,16.6,0.8
Nc1ccc2c(c1)Cc1cc([N+](=O)[O-])ccc1-2,133.8*,7.5,1.05,-1.3,0.9,1
O=C(O)c1ccc(Sc2nnnn2-c2ccccc2)c([N+](=O)[O-])c1,94.5,5.3,0.99,·,-2.6,1
O=C(CCc1nnc(-c2ccsc2)o1)N1CCc2c(Cl)cccc2C1,129.2*,41.7,2.22,-15.0,-4.2,1
CC(C)(C)c1ccc(C(=O)CC(=O)c2cc(Cl)ccc2O)cc1,115.7,43.6,1.46,-1.5,-7.0,1.1
COc1ccc(N/C=C\C(=O)c2ccc3c(c2)OCO3)cc1,111.9,74.8,8.41*,·,88.7*,0.1
O=C(C1=C(O)C(=O)N(CCc2ccccc2)C1c1cccs1)c1ccco1 (centres undefined),103.5,3.6,0.95,·,-4.1,1
O=C(/C=C/c1cccs1)c1ccc(Br)cc1,104.6,9.7,2.32,·,60.7*,0.4
Cc1ccc(/C=C/c2nc3ccccc3[nH]2)o1,90.3,259.1*,6.49*,-12.9,85.7*,0.1
CCc1nnc(NC(=O)CSc2nc3cc4c(cc3cc2CC)OCCO4)s1,104.9,-3.8,3.45*,·,-4.1,1
COCCN(Cc1nc(C(c2ccccc2)c2ccccc2)no1)C(C)C,·,·,·,-10.3,·,·
O=c1nc(SCc2c(F)cccc2Cl)nc(-c2ccccc2)[nH]1,·,·,·,9.5,·,·
CN(C(=O)/C=C/c1cnc2ccccc2c1)C1CCCCC1,105.2,275.2*,3.9*,-18.5,62.5*,0.4
O=C(O)c1ccc(Oc2cccc([N+](=O)[O-])c2)cc1C(=O)O,99.4,1.8,4.28*,·,-2.6,1
COc1ccccc1Oc1ncnc2c1oc1ccccc12,107.0,-15.5,1.06,-4.0,-0.2,1
C/C(=N/Nc1ccc([N+](=O)[O-])cc1)c1c[nH]c2ccccc12,·,·,·,-30.6,·,·
Cc1cc2c(C)nc(-c3ccccc3)nc2o1,130.0*,29.5,1.85,·,11.6,0.9
Cc1ccc(S(=O)(=O)Nc2nc3ccccc3s2)cc1,95.7,8.5,0.91,·,-6.2,1.1
C=CCn1c(=O)[nH]c(=O)c2c(N)c(C(=O)c3ccc(OC)cc3)sc21,·,·,·,2.2,·,·
N#Cc1c(NCCCO)nc(NCc2ccccc2)c2c1CCN(Cc1ccccc1)C2,100.8,8.2,3.31*,-0.9,-2.8,1
C/C(=N\N1CCN(C2c3ccccc3-c3ccccc32)CC1)c1cccnc1,105.0,18.6,0.99,1.2,-3.6,1
O=C(Nc1ccc2c(c1)OCO2)c1noc2c1CCCCC2,142.0*,178.4*,7.71*,·,57.3*,0.4
Cc1ccccc1CSc1nc(-c2ccccc2)cc(=O)[nH]1,102.4,12.4,1.11,0.9,-7.7,1.1
CN1CCCN(C(=O)CC2(CC(=O)O)CCCCC2)CC1,·,·,·,-3.4,·,·
SMILES,STAT1 act,APP 5'UTR act,NF-kB expr up,Pf gametocyte,FLuc inhib CS,FLuc act counter
Oc1c(C(Nc2ccccn2)c2ccccn2)ccc2cccnc12 (centres undefined),94.2,-25.7,7.03*,·,-2.1,1
Cc1cc(C)c(S(=O)(=O)n2ccc(-c3ccc(OCCN(C)c4ccccn4)cc3)n2)c(C)c1,104.2,1.2,0.94,·,-1.5,1
COc1cccc(C(=O)/C=C/Nc2ccc(S(=O)(=O)Nc3ncccn3)cc2)c1,139.3*,-15.4,0.95,-20.7,2.0,1
Oc1ccc(N=C/C=C/c2cccc(Br)c2)cc1-c1nc2ccccc2s1,143.6*,43.9,1.3,·,38.4,0.6
CCOc1ccc(C(=O)NCCCCNC(=O)c2ccc(OCC)cc2)cc1,·,·,·,-5.0,·,·
O=C(NCc1nc2ccccc2[nH]1)c1ccc([N+](=O)[O-])cc1,100.4,-12.3,0.77,-15.8,-2.6,1
COc1cccc(C(=O)/C=C/Nc2ccc(S(=O)(=O)Nc3cnc4ccccc4n3)cc2)c1,136.6*,18.1,1.03,·,1.0,1
COc1cccc(/C=N/N2CCOCC2)c1O,112.4,24.5,1.64,5.8,62.9*,0.4
CCn1c(SCC(=O)Nc2nc(-c3ccc(C)cc3)cs2)nnc1-c1ccccc1,84.3,-6.1,0.81,-2.7,-3.6,1
COC(=O)c1ccc(Oc2nc(C)cc(Oc3ccccc3)n2)cc1,98.2,-2.3,1.03,·,-5.8,1.1
CCCc1cc(=O)oc2cc(OCc3ccc(OC)cc3)c(Cl)cc12,94.3,11.0,1.18,-7.7,-2.5,1
Cc1ccc(NC(=O)N2CCCc3ccccc32)cc1,105.4,15.1,1.36,1.6,6.6,0.9
CCn1c(SCC(=O)Nc2ccc(-c3nc4ccc(C)cc4s3)cc2)nnc1-c1ccccc1,132.2*,109.5,1.6,·,3.9,1
COC(=O)c1ccc(CSc2nc3ccccc3o2)cc1,91.5,126.2,3.83*,-27.2,26.2,0.7
CCCc1cc(=O)n2[nH]c(-c3ccc(Br)cc3)cc2n1,143.8*,58.3,2.07,-8.2,9.5,0.9
Cc1nnc(SCC(=O)Nc2nsc(-c3ccc(C(C)(C)C)cc3)n2)s1,141.1*,146.8*,8.57*,·,11.2,0.9
CC(=O)c1cc(NC(=O)c2ccccc2)c(=O)oc1C,96.3,9.3,6.09*,-19.9,1.3,1
C/C(CC(=O)Nc1ccc(N(C)C)cc1)=N\NC(=O)c1cnccn1,116.6,3.0,0.74,3.4,-1.5,1
O=C(NC1CCCCCC1)c1c2c(nc3ccccc13)CCN(Cc1ccccc1)C2,96.3,12.9,0.33,7.6,-5.2,1.1
COC(=O)C1=C(C)N(CCc2ccc(OC)c(OC)c2)C(=O)/C1=C\N(C)C,96.9,·,1.07,·,-10.9,1.1
Cc1cc(F)cc(C)c1Cn1cnc2c(cnn2C(C)(C)C)c1=O,·,·,·,-11.3,·,·
C(=N\Nc1nc2ccccc2s1)/c1cccs1,145.7*,212.2*,7.07*,·,48.2,0.5
COc1cccc(/C=N/NC(=O)CN2C(=O)NC3NC(=O)NC32)c1 (centres undefined),106.4,5.2,0.94,-6.1,1.8,1
COc1cc(/C=C2/CCc3ccccc3C2=O)cc(OC)c1OC,104.6,26.6,3.83*,-3.3,-0.4,1
COc1cccc(-c2cc(C(=O)Nc3cccnc3)no2)c1,132.5*,-16.7,4.9*,·,63.5*,0.4
CCNS(=O)(=O)c1ccc(CCC(=O)N2CCN(c3ccccc3F)CC2)cc1,·,·,·,6.9,·,·
COc1ccc(-c2cn3nc4c(nc3n2)CCCC4)cc1,124.3,58.5,2.93,11.7,68.1*,0.3
CCN(CC)CCn1c2ccccc2c2cnc(N)c(C#N)c21,176.0*,-19.2,0.89,·,-6.0,1.1
Cc1cc(C(=O)N2CCN(c3ncccn3)CC2)cs1,98.0,-6.2,1.02,17.4,-18.9,1.2
Cc1ccccc1SCCNC(=O)c1ccccc1Br,121.7,27.3,1.82,-2.6,6.5,0.9
